ChEMBL document CHEMBL2016446, “Trivalent ultrashort lipopeptides are potent pH dependent antifungal agents” (J Med Chem, 2012)
≈ marks a conversion by molar mass, not a printed value. Calls of active or inactive are those of the source. No cut-off for these calls is given here.

Assays:
Aspergillus fumigatus [1] = assay: Antifungal activity against Aspergillus fumigatus ATCC 26430 after 48 hrs at pH 5.5; assay type: functional; details: ATCC 26430, 48 h
Method in brief: (§1)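 The method followed CLSI M38-A2 (Aspergillus) or M27-A3. Medium was RPMI 1640 with 0.165 M MOPS and L-glutamine, without NaHCO3, at pH 5.5 or 7.5. Inoculum of 2 × 10^3 CFU/mL was mixed 1:1 with serial 2-fold peptide dilutions. Incubation was at 35 °C: 48 h for A. fumigatus and C. albicans, 72 h for C. neoformans. MIC was read by eye as no growth. Values are averages of duplicates.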

Candida albicans [2] = assay: Antifungal activity against Candida albicans ATCC 10231 after 48 hrs at pH 5.5; assay type: functional; details: ATCC 10231, 48 h; method in brief: as §1
Cryptococcus neoformans [3] = assay: Antifungal activity against Cryptococcus neoformans ATCC MYA422 after 72 hrs at pH 5.5; assay type: functional; details: ATCC MYA422, 72 h; method in brief: as §1
[4] = Toxicity in human RBC assessed as hemolytic activity at 125 uM at pH 7.5 after 60 mins by spectrophotometry; assay type: cell-based; details: erythrocyte, pH 7.5, 1 h
Method in brief: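 Human erythrocytes (4% final) were incubated with peptide in PBS for 60 min at 37 °C. Hemoglobin release was read as supernatant absorbance at 540 nm. PBS alone served as the 0% reference and 1% Triton as the 100% reference. Values are averages of duplicates.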

RAW264.7 = assay: Cytotoxicity against mouse RAW264.7 cells at 200 uM after 16 hrs by XTT assay; assay type: cell-based; details: raw264.7, 16 h
Method in brief: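 RAW264.7 macrophages were grown in DMEM with 10% FBS, L-glutamine, pyruvate and nonessential amino acids at 37 °C, 5% CO2. Cells were seeded at 2 × 10^5 per well overnight, then exposed to peptides at 3.12–200 μM for 16 h. Medium was replaced with fresh medium plus XTT reagent. LC50 was taken from dose–viability curves.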

[5] = Ratio of LC50 for mouse RAW264.7 cells to MIC for Aspergillus fumigatus ATCC 26430; assay type: functional
Method in brief: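 LC50: RAW264.7 macrophages in supplemented DMEM, 2 × 10^5 cells/well overnight, then peptide at 3.12–200 μM for 16 h. Viability read by XTT; LC50 from dose–response curves. MIC: CLSI M38-A2 broth microdilution, 2 × 10^3 CFU/mL A. fumigatus ATCC 26430 in RPMI 1640/0.165 M MOPS (pH 5.5 or 7.5). Serial 2-fold dilutions, 35 °C for 48 h, growth scored visually. In vitro values are means of duplicates.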

Mus musculus [6] = assay: Toxicity in immunocompromized ICR mouse assessed as weight loss at 9 mg/kg, at pH 5.5 it administered on day 1, 4, 7 and 11 monitored for 28 days; assay type: organism-based; set-up: dose 9 mg/kg, route endotracheal; details: in vivo, inhaled_or_intranasal, pH 5.5, 9 mg/kg, 672 h
Method in brief: (§2)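 Six-week-old female ICR mice (n = 5) were immunosuppressed with cortisone acetate (150 mg/kg in PBS/0.1% Tween 80, s.c.) 4 days before the first dose, on that day, and 2 and 4 days after. Peptide in saline at pH 5.5 was given i.t. on days 1, 4, 7 and 11. Survival, weight, appearance and behaviour were followed for 28 days.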

Mus musculus [7] = assay: Toxicity in immunocompromized ICR mouse assessed as visible signs of toxicity at 9 mg/kg, at pH 5.5 it administered on day 1, 4, 7 and 11 monitored for 28 days; assay type: organism-based; set-up: dose 9 mg/kg, route endotracheal; details: in vivo, inhaled_or_intranasal, pH 5.5, 9 mg/kg, 672 h; method in brief: as §2
[8] = Stability of the compound at 1 ug/uL after 2 hrs by RP-HPLC analysis in presence of proteinase K; assay type: ADME
Method in brief: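 Peptide at 1 μg/μL in PBS (400 μL) mixed with 8 μL proteinase K solution (5 μg/μL; 2% DMSO final). Intact peptide quantified by RP-HPLC on a C4 column, 0.1% TFA water/acetonitrile, 10–90% B over 40 min. Measured against a peptide injection taken before enzyme addition. Melittin served as enzyme-activity control.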

Aspergillus fumigatus [9] = assay: Antifungal activity against Aspergillus fumigatus Af293 infected in immunocompromized ICR mouse assessed as reduction in fungal load in lung at 4.5 mg/kg, at pH 5.5 it administered on day 1 and 4 measured after 5 days post infection (reference value: 80 to 12920 CFU); assay type: functional; details: route endotracheal
Aspergillus fumigatus [10] = assay: Antifungal activity against Aspergillus fumigatus Af293 infected in immunocompromized ICR mouse assessed as reduction in fungal load in spleen at 4.5 mg/kg, at pH 5.5 it administered on day 1 and 4 measured after 5 days post infection (reference value: 10 to 140 CFU); assay type: functional; details: route endotracheal
Aspergillus fumigatus [11] = assay: Antifungal activity against Aspergillus fumigatus Af293 infected in immunocompromized ICR mouse assessed as reduction in fungal load in kidney at 4.5 mg/kg, at pH 5.5 it administered on day 1 and 4 measured after 5 days post infection (reference value: 20 to 5400 CFU); assay type: functional; details: route endotracheal
Aspergillus fumigatus [12] = assay: Antifungal activity against Aspergillus fumigatus ATCC 26430 after 48 hrs at pH 7.5; assay type: functional; details: ATCC 26430, 48 h; method in brief: as §1
Candida albicans [13] = assay: Antifungal activity against Candida albicans ATCC 10231 after 48 hrs at pH 7.5; assay type: functional; details: ATCC 10231, 48 h; method in brief: as §1
Cryptococcus neoformans [14] = assay: Antifungal activity against Cryptococcus neoformans ATCC MYA422 after 72 hrs at pH 7.5; assay type: functional; details: ATCC MYA422, 72 h; method in brief: as §1
Aspergillus fumigatus [15] = assay: Induction of membrane damage in Aspergillus fumigatus at 1.56 to 100 uM at pH 5.5 by Sytox green-based fluorescence assay; assay type: functional, organism-based
Method in brief: (§3)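 A. fumigatus at 2 × 10^3 CFU/mL in RPMI/MOPS (pH 7.4 or 5.5) was grown 20 h at 35 °C. Sytox green was added at 0.2 μM final in sodium phosphate buffer (pH 5.5 or 7.5) for 15 min. Peptides were then added at 100–1.56 μM final. Fluorescence (ex 485/em 530 nm) was read after 1 h.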

Aspergillus fumigatus [16] = assay: Induction of membrane damage in Aspergillus fumigatus at 1.56 to 100 uM at pH 7.5 by Sytox green-based fluorescence assay; assay type: functional, organism-based; method in brief: as §3
Aspergillus fumigatus [17] = assay: Induction of membrane depolarization in Aspergillus fumigatus at 1.56 to 100 uM at pH 5.5 by DiSC3(5)-based fluorescence assay; assay type: functional, organism-based
Method in brief: (§4)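 A. fumigatus was pregrown 20 h at 35 °C from 2 × 10^3 CFU/mL in RPMI/MOPS (pH 7.4 or 5.5). Cells were loaded with DiSC3(5) at 0.2 μM final in sodium phosphate buffer (pH 5.5 or 7.5) for 15 min. Peptides were added at 1.56–100 μM final, and fluorescence (ex 640/em 660 nm) was read after 1 h.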

Aspergillus fumigatus [18] = assay: Induction of membrane depolarization in Aspergillus fumigatus at 1.56 to 100 uM at pH 7.5 by DiSC3(5)-based fluorescence assay; assay type: functional, organism-based; method in brief: as §4
Escherichia coli [19] = assay: Antibacterial activity against Escherichia coli ATCC D21 after 18 to 20 hrs at pH 5.5; assay type: functional, organism-based
Method in brief: (§5)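 Broth microdilution in LB: bacterial suspension at 10^6 CFU/mL mixed 1:1 with serial 2-fold peptide dilutions, made from a 1 mg/mL aqueous stock. Strains were E. coli ATCC D21 and S. aureus ATCC 6538P. MIC was the lowest concentration with no growth after 18–20 h. Values are averages of duplicate experiments.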

Staphylococcus aureus [20] = assay: Antibacterial activity against Staphylococcus aureus ATCC 6538P after 18 to 20 hrs at pH 5.5; assay type: functional, organism-based; method in brief: as §5
Escherichia coli [21] = assay: Antibacterial activity against Escherichia coli ATCC D21 after 18 to 20 hrs at pH 7.5; assay type: functional, organism-based; method in brief: as §5
Staphylococcus aureus [22] = assay: Antibacterial activity against Staphylococcus aureus ATCC 6538P after 18 to 20 hrs at pH 7.5; assay type: functional, organism-based; method in brief: as §5

Compound: CCCCCCCCCCCCCC(=O)N[C@@H](Cc1c[nH]cn1)C(=O)N[C@@H](Cc1c[nH]cn1)C(=O)N1CCCN(C(=O)[C@H](Cc2c[nH]cn2)NC(=O)[C@H](Cc2c[nH]cn2)NC(=O)CCCCCCCCCCCCC)Cc2cc(cc(C(N)=O)c2)CN(C(=O)[C@H](Cc2c[nH]cn2)NC(=O)[C@H](Cc2c[nH]cn2)NC(=O)CCCCCCCCCCCCC)CCC1 [listing 1 of 2 here]
- MIC (Aspergillus fumigatus [1]): 3.12 µM (≈ 5.4 µg/mL)
- MIC (Candida albicans [2]): > 100 µM
- MIC (Cryptococcus neoformans [3]): 3.12 µM (≈ 5.4 µg/mL)
- Activity [4]: Non-toxic
- Activity (RAW264.7): Non-toxic
- Ratio [5]: 64
- Activity (Mus musculus [6]): Non-toxic
- Activity (Mus musculus [7]): Non-toxic
- remaining at 2 h, 1 ug/uL ([8]; proteinase K, read-out: Stability): 80%
- CFU (Aspergillus fumigatus [9]): 40
- CFU (Aspergillus fumigatus [10]): 20
- CFU (Aspergillus fumigatus [11]): 70
- MIC (Aspergillus fumigatus [12]): > 100 µM
- MIC (Candida albicans [13]): > 100 µM
- MIC (Cryptococcus neoformans [14]): > 100 µM

Compound: CC[C@H](C)[C@H](NC(=O)CN)C(=O)NCC(=O)N[C@@H](C)C(=O)N[C@H](C(=O)N[C@@H](CC(C)C)C(=O)N[C@@H](CCCCN)C(=O)N[C@H](C(=O)N[C@@H](CC(C)C)C(=O)N[C@H](C(=O)N[C@H](C(=O)NCC(=O)N[C@@H](CC(C)C)C(=O)N1CCC[C@H]1C(=O)N[C@@H](C)C(=O)N[C@@H](CC(C)C)C(=O)N[C@H](C(=O)N[C@@H](CO)C(=O)N[C@@H](Cc1c[nH]c2ccccc12)C(=O)N[C@H](C(=O)N[C@@H](CCCCN)C(=O)N[C@@H](CCCNC(=N)N)C(=O)N[C@@H](CCCCN)C(=O)N[C@@H](CCCNC(=N)N)C(=O)N[C@@H](CCC(N)=O)C(=O)N[C@@H](CCC(N)=O)C(N)=O)[C@@H](C)CC)[C@@H](C)CC)[C@@H](C)O)[C@@H](C)O)C(C)C)C(C)C [MELITTIN]
- Stability ([8]; 2 h): Unstable
- Activity (Aspergillus fumigatus [15]): Active
- Activity (Aspergillus fumigatus [16]): Active
- Activity (Aspergillus fumigatus [17]): Active
- Activity (Aspergillus fumigatus [18]): Active

Compound: C[C@@H]1[C@H](O)[C@@H](C)/C=C/C=C/C=C/C=C/C=C/C=C/C=C/[C@H](O[C@@H]2O[C@H](C)[C@@H](O)[C@H](N)[C@@H]2O)C[C@@H]2O[C@](O)(C[C@@H](O)C[C@@H](O)[C@H](O)CC[C@@H](O)C[C@@H](O)CC(=O)O[C@H]1C)C[C@H](O)[C@H]2C(=O)O [AMPHOTERICIN B]
- MIC (Aspergillus fumigatus [1]): 1 µM (≈ 0.924 µg/mL)
- MIC (Candida albicans [2]): 2.7 µM (≈ 2.5 µg/mL)
- MIC (Cryptococcus neoformans [3]): 1.35 µM (≈ 1.25 µg/mL)
- MIC (Aspergillus fumigatus [12]): 0.17 µM (≈ 0.157 µg/mL)
- MIC (Candida albicans [13]): 0.33 µM (≈ 0.305 µg/mL)
- MIC (Cryptococcus neoformans [14]): 0.17 µM (≈ 0.157 µg/mL)

Compound: CCCCCCCCCCCCCC(=O)N[C@@H](Cc1c[nH]cn1)C(=O)N[C@@H](Cc1c[nH]cn1)C(=O)N1CCCN(C(=O)[C@H](Cc2c[nH]cn2)NC(=O)[C@H](Cc2c[nH]cn2)NC(=O)CCCCCCCCCCCCC)Cc2cc(cc(C(N)=O)c2)CN(C(=O)[C@H](Cc2c[nH]cn2)NC(=O)[C@H](Cc2c[nH]cn2)NC(=O)CCCCCCCCCCCCC)CCC1 [listing 2 of 2 here]
- Activity (Escherichia coli [19]): inactive
- Activity (Staphylococcus aureus [20]): inactive
- Activity (Aspergillus fumigatus [15]): inactive
- Activity (Aspergillus fumigatus [16]): inactive
- Activity (Aspergillus fumigatus [17]): Active
- Activity (Aspergillus fumigatus [18]): Active
- Activity (Escherichia coli [21]): inactive
- Activity (Staphylococcus aureus [22]): inactive
